Residue numbers refer to the chain shown, from its start. Where two headings read alike, the source gives them in different places.
Tests used:
[1] = target: T1, PLC-γ1 (D1165H) (Rattus norvegicus, UniProt P10686, D1165H); test: IC50 measurement with XY-69 in liposomes; type: biochemical; settings: for inhibition of PLC-γ1: statement in conclusions, relative to ATP
T1 sequence (P10686 1-1290 D1165H): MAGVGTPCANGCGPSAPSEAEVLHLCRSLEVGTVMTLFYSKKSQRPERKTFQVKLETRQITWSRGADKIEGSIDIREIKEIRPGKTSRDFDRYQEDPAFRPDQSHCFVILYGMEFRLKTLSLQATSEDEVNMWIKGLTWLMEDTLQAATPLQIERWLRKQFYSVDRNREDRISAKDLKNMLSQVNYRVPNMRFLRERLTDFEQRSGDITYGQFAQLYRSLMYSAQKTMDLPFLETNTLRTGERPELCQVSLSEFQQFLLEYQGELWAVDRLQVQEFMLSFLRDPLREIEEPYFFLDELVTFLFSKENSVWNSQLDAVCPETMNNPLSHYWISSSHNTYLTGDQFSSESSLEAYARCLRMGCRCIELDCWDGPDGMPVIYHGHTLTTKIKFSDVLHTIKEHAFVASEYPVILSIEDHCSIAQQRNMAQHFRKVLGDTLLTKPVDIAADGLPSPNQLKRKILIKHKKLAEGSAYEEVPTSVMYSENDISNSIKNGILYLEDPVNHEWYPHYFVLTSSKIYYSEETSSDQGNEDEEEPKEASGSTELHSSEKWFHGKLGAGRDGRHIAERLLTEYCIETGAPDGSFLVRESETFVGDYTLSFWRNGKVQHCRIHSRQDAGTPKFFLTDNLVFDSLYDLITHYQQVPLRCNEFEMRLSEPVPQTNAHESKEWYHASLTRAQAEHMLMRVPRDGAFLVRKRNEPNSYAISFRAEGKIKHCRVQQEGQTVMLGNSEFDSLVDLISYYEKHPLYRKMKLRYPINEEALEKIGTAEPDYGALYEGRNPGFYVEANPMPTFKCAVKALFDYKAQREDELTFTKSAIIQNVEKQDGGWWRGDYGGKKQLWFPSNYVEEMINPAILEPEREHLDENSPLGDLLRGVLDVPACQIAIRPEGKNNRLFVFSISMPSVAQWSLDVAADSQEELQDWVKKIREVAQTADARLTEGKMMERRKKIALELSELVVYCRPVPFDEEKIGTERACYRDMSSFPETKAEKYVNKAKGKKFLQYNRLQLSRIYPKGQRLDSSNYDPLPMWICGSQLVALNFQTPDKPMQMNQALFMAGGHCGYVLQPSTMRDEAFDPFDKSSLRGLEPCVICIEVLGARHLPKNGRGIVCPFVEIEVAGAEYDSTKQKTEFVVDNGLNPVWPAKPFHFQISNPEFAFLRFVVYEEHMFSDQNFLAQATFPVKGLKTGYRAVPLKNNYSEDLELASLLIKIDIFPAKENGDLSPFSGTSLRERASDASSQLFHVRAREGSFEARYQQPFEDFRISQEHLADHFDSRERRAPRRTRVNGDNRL

[2] = test system: PLCs; settings: purified enzymes and intact cells; pan-inhibitors ref 24; cited from earlier work
[3] = target: T1, PLC-γ1 (D1165H); test: Pilot high-throughput screen of LOPAC1280 with XY-69 in liposomes; type: biochemical
How it was run: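 Screening was run in duplicate in 384-well format with test compounds at 10 μM. Purified PLC-γ1 (D1165H), 1 nM final, was preincubated 15 min at room temperature, then liposomes were added (final PE 220 μM, PIP₂ 20 μM, XY-69 0.5 μM). After 1 h the reaction was quenched with EGTA, pH 10.3, and read 30 min later (ex 485/em 520 nm). Full-inhibition controls were EGTA 10 mM and aurintricarboxylic acid 50 μM.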

[4] = stated without experiment or reference; cited from earlier work
[5] = test system: PLC-β4; settings: high concentration (1 mM) ref 39; cited from earlier work
[6] = target: T2, wild-type PLC-γ1 (Rattus norvegicus, UniProt P10686); test: Isothermal titration calorimetry; type: binding; settings: ITC, 25 °C
T2 sequence (P10686 2-1290): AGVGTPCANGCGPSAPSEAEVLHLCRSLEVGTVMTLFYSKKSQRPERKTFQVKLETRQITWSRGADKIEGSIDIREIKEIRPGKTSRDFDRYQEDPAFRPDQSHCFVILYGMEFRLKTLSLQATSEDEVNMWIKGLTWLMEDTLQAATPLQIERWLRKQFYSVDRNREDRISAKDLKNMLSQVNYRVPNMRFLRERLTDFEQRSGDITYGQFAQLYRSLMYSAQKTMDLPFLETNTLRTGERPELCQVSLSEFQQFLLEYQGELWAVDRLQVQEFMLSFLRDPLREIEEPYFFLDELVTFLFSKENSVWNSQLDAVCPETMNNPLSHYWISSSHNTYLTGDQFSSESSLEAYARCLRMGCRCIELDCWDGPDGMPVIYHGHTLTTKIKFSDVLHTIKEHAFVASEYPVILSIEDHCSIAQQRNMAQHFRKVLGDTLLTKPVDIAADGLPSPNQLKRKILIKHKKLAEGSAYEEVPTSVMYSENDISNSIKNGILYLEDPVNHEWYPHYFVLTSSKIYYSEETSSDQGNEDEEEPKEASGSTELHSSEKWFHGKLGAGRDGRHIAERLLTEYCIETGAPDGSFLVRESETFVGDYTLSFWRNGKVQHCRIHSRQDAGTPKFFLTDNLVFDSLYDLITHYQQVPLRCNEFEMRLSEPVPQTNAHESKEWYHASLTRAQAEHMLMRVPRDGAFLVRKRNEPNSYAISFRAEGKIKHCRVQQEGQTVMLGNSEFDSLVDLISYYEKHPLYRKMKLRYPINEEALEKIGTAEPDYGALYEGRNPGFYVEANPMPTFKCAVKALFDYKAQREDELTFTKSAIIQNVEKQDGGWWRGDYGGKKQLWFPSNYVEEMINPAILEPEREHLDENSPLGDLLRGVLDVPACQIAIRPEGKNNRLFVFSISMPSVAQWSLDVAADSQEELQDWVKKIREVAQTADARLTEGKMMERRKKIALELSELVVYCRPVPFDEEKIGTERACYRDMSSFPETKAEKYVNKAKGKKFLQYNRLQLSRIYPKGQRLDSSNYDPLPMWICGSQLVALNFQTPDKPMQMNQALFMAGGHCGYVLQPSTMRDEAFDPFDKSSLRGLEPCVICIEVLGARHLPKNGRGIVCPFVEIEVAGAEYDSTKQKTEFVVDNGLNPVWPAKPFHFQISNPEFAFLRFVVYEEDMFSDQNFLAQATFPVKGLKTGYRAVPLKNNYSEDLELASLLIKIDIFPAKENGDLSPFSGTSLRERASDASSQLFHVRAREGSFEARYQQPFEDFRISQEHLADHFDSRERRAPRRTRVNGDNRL

[7] = target: T3, wild-type PLC-γ1 (Rattus norvegicus, UniProt P10686)
T3 sequence (P10686 1-1290): T1 sequence (P10686 1-1290 D1165H) with H1165D

[8] = test system: PLC-β2; settings: purified PLC ref 7; cited from earlier work
[9] = test system: PLC-γ1; settings: purified PLC ref 7; cited from earlier work
[10] = test system: PLC-δ1; settings: purified PLC ref 7; cited from earlier work
[11] = Solubility; type: physicochemical
[12] = XY-69 0.5 μM, PIP2 20 μM in liposomes

Nc1ncnc2c1ncn2[C@@H]1O[C@H](COP(=O)(O)OP(=O)(O)O)[C@@H](O)[C@H]1O [ADP]
IC50 [1, 12]: 4.3 µM | inhibition of PLC-γ1 [1]: less or no inhibition

Nc1ncnc2c1ncn2[C@@H]1O[C@H](COP(=O)(O)O)[C@@H](O)[C@H]1O [AMP]
inhibition of PLC-γ1 [1]: less or no inhibition

O=C(O)C1=CC(=C(c2ccc(O)c(C(=O)O)c2)c2ccc(O)c(C(=O)O)c2)C=CC1=O [ATA, aurintricarboxylic acid]
direct inhibition of PLCs [2]: direct inhibitors | inhibition by control in pilot screen ([3]; 50 μM): Full inhibition | cell permeability [4]: not cell permeable

Nc1ncnc2c1ncn2[C@@H]1O[C@H](COP(=O)(O)OP(=O)(O)OP(=O)(O)O)[C@@H](O)[C@H]1O [ATP, adenosine triphosphate]
cell permeability [4]: not cell permeable | inhibition [5]: inhibit | Kd [6]: 2.6 µM | reduction of Vmax ([7]; 5 μM ATP present): 4.1 fold | change of KM ([7]; 1.5 and 5 μM ATP present): essentially unchanged | IC50 [1]: 0.19 µM

O=C(O)CN(CCOCCOCCN(CC(=O)O)CC(=O)O)CC(=O)O [EGTA]
inhibition by control in pilot screen ([3]; 10 mM, chelates Ca2+ cofactor): Full inhibition

Nc1nc2c(ncn2[C@@H]2O[C@H](COP(=O)(O)OP(=O)(O)OP(=O)(O)O)[C@@H](O)[C@H]2O)c(=O)[nH]1 [GTP]
IC50 [1, 12]: 12.7 µM

COc1ccc2c(c1)CC[C@@H]1[C@@H]2CC[C@]2(C)[C@@H](NCCCCCCN3C(=O)C=CC3=O)CC[C@@H]12 [Hit U73122]
flagged as inhibitor in pilot screen ([3]; LOPAC1280 at 10 μM): not flagged as an inhibitor | inhibition of phospholipase activity [8]: does not inhibit | inhibition of phospholipase activity [9]: does not inhibit | inhibition of phospholipase activity [10]: does not inhibit

O=C1Nc2cc(Br)ccc2/C1=C1/Nc2ccccc2/C1=N\O [Hit-1, 6-bromoindirubin-3′-oxime]
cell permeability [4]: cell permeable | solubility in aqueous buffer [11]: poor solubility

Reference: paper PMC8081235 (Biochemistry, 2020)
